We go through 1 compound from PMC6360136 (Investigational new drugs, 2018).

Assay [1] has as its system EC68, EC46 and PANC-1 cells. In words: Cell growth MTT assay. The settings on record: in vitro studies, Fig. 1, MTT 48 h. In kind it is cell-based, human. Put shortly:
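PANC-1 and primary patient-derived pancreatic cancer lines EC46 and EC68 were grown in DMEM/F-12K (1:1) with 10% FBS at 37 °C and 5% CO2. Cells were seeded at 5000/well and attached overnight. They were then exposed for 48 h to the test compound at various concentrations or to EtOH solvent control. Viability was read by MTT, and curves were fitted by nonlinear regression.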
A general note: Tetrazolium dyes change colour on reduction, which living cells bring about.

For the next assay, the system named is EC68 cells. In words: Cell viability assay. In kind it is cell-based, human. The settings on record: EC68 primary pancreatic cancer cells, MTT, 48 h.
Assay [2] deals with orthotopic pancreatic patient-derived xenograft (PDX) tumor. The assay is described as follows: In vivo efficacy study in orthotopic pancreatic PDX mouse model. The settings on record: 0.25 mg/kg i.p. every other day, NSG mice. An outline of the steps: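 A surgically resected human pancreatic ductal adenocarcinoma was expanded as 3 × 3 mm flank implants in female NSG mice and passaged at 2.0 cm. Second-generation tumour was then implanted orthotopically. On postoperative day 45 (palpable, 3–4 mm), mice were randomised to test compound 0.25 mg/kg i.p. or DMSO control every other day until endpoint. Diameter was measured by calipers and ultrasound every 3–5 days and volume calculated from it. Analysis used repeated-measures two-way ANOVA with Sidak tests.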

Assay [3] relates to orthotopic pancreatic PDX tumor. In words: TUNEL staining of PDX tumors. In kind it is in vivo, NSG mice. The settings on record: PDX tumors at euthanasia, 0.25 mg/kg i.p. every other day, vs vehicle. Put shortly:
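Orthotopic PDX mice received test compound 0.25 mg/kg i.p. or DMSO every other day. At endpoint, tumours were formalin-fixed and paraffin-embedded, and 5 micron sections were cut. Sections were stained for Ki-67 (proliferation) or by TUNEL (apoptosis). Ki-67 was scored as the average number of positive cells per high-power field by image analysis.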

Assay [4] concerns VEGF-A secretion in PANC-1 and EC46 cells. The assay is described as follows: VEGF-A AlphaLISA. In kind it is cell-based, human. The settings on record: 12 h. (In general: In Alpha technology, singlet oxygen from a donor bead excites a nearby acceptor bead.)

As usually defined, the GI50 is the concentration that inhibits growth by half. Regarding `CC[C@H](C)[C@@H]1C(=O)N2CCC[C@@H]2C(=O)O[C@H](C(C)(C)C)C[C@@H](C)C[C@@H](O)C(C)(C)C2=N[C@H](CCC(=O)N[C@@H](Cc3ccc(OC)cc3)C(=O)N(C)[C@@H](C)C(=O)N1C)CS2` [Apra S10, apratoxin S10], in assay [1], the “concentration required to achieve the maximal response” value is recorded as “around 50 nM” and the “concentration required to achieve the maximal response (minimum effective concentration)” value was around 40 ng/mL. In addition, growth in the assay with EC68 cells was halved (GI50) at 0.35 nM. Also, in assay [2], the “tumor growth (tumor volume)” value is “significantly retarded tumor growth”. Besides, the “number of cells undergoing apoptosis (TUNEL)” value in assay [3] is reported as “no difference”. Moreover, the “effect on VEGF-A secretion” value in assay [4] is “inhibited the secretion of VEGF-A at low nanomolar to subnanomolar concentrations”.
